The values that follow come from BindingDB's records for doi:10.1016/j.ejmech.2020.112417 (University of Houston, 2020).

Sequence of Nucleotide-binding oligomerization domain-containing protein 2 (Q9HC29 whole entry, the tested form may be a part): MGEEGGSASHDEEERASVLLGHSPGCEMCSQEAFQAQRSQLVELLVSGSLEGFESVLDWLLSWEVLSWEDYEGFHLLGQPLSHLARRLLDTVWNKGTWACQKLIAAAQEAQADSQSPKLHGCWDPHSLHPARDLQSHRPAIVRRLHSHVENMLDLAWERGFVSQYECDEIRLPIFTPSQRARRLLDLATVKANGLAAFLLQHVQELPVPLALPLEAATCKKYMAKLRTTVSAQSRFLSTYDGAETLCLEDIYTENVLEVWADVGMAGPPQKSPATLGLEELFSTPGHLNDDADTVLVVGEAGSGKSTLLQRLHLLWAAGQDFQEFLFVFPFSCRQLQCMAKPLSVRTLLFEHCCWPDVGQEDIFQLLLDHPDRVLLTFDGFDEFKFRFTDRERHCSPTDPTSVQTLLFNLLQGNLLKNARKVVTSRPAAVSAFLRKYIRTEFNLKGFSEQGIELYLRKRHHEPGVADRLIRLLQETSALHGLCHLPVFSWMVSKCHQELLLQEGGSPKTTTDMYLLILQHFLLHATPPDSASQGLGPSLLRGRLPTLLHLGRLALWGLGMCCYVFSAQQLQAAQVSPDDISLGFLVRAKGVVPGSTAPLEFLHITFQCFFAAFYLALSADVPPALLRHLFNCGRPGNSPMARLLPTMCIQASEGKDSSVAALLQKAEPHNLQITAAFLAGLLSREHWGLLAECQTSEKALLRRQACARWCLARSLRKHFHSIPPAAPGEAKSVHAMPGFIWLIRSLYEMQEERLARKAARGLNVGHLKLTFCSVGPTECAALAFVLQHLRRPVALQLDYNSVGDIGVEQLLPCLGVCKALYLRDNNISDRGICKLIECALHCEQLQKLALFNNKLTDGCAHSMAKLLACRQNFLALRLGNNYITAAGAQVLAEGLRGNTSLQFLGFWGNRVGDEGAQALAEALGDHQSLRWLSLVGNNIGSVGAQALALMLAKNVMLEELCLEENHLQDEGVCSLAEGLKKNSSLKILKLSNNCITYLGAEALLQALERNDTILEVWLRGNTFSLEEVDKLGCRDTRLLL

The target in this test is Nucleotide-binding oligomerization domain-containing protein 2 (Homo sapiens, UniProt Q9HC29). As to the kind of experiment: Inhibition of human NOD2 expressed in HEK293 cells coexpressing NFkappaB-SEAP reporter measured after 7 to 9 hrs by HEKBIue reporter assay. Put shortly:
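IC50 values reported as the mean of two or three determinations ± standard deviation.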
A general note: In a reporter assay the amount or activity of a reporter protein is the signal.
For orientation: IC50 means the concentration that gives 50% inhibition. A lower IC50 goes with greater potency. For the molecule `CCOc1cc(NS(=O)(=O)C(C)C)cc(-c2cc(-c3ccc(N4CCNCC4)cc3)cnc2N)c1`, the IC50 is 46 nM. Regarding `CCCS(=O)(=O)Nc1cc(OC)cc(-c2cc(-c3ccc(N4CCNCC4)cc3)cnc2C)c1`, the IC50 was 2670 nM. Under `CCCS(=O)(=O)Nc1cc(-c2cc(-c3cccc(N4CCNCC4)c3)cnc2N)cc(F)c1OC` stands 16 nM; under `CCCS(=O)(=O)Nc1ccc(-c2cc(-c3ccc(N4CCNCC4)cc3)cnc2C)cc1OC`, 2940 nM; under `CCCS(=O)(=O)N1CCc2ccc(-c3cc(-c4ccc(N5CCNCC5)cc4)cnc3N)cc21`, 2430 nM. In the case of `CCCS(=O)(=O)Nc1cc(-c2cc(-c3ccc(N4CCNCC4)cc3)cnc2N)cc(C)c1OC` it was 129 nM. `CCCS(=O)(=O)Nc1cc(-c2cc(-c3cccc(S(C)(=O)=O)c3)cnc2N)ccc1OC` gave an IC50 of 2660 nM.

Molecule `CCCS(=O)(=O)Nc1cc(-c2cc(-c3ccc(N4CCNCC4)cc3)cnc2N)cc2c1OCCO2` displayed an IC50 of 2460 nM. This IC50 and that of the molecule before are within 1.5-fold of each other. Under `CCCS(=O)(=O)Nc1cc(-c2cc(-c3ccc(N4CCNCC4)cc3)cnc2N)cc(OC)c1C` stands 3350 nM; under `CCCS(=O)(=O)Nc1cc(-c2cc(-c3ccc(N4CCNCC4)cc3)cnc2N)cc(F)c1OC`, 26 nM; under `CCCS(=O)(=O)Nc1cc(-c2cc(-c3ccc(N4CCNCC4)cc3)cnc2N)ccc1OC`, 420 nM.

For the molecule `CCCS(=O)(=O)Nc1cc(-c2cc(-c3ccc(N4CCNCC4)cc3)cnc2N)ccc1O`, the IC50 was above 5000 nM.

Molecule `CCCS(=O)(=O)Nc1cc(-c2cc(-c3ccc(N4CCNCC4)cc3)cnc2N)cc(OC)c1OC` yielded an IC50 of 1 nM. As to `COc1cc(NS(C)(=O)=O)cc(-c2cc(-c3ccc(N4CCNCC4)cc3)cnc2C)c1`, the IC50 was found to be 3700 nM. This IC50 lies about 3700-fold higher than the previous one.

`COc1cc(NS(=O)(=O)C(C)C)cc(-c2cc(-c3ccc(N4CCNCC4)cc3)cnc2N)c1` gave an IC50 of 121 nM. Molecule `COc1cc(-c2cc(-c3ccc(N4CCNCC4)cc3)cnc2N)cc(F)c1OC` came in with an IC50 of 595 nM. `CCCS(=O)(=O)N1CCOc2ccc(-c3cc(-c4ccc(N5CCNCC5)cc4)cnc3N)cc21` registered an IC50 of 1010 nM. `COc1cc(NS(=O)(=O)c2ccccc2)cc(-c2cc(-c3ccc(N4CCNCC4)cc3)cnc2N)c1` returned a concentration for half-maximal inhibition (IC50) of 53 nM. Compared with the last molecule, the IC50 is about 19-fold lower. Regarding `CCCS(=O)(=O)NCc1cc(-c2cc(-c3ccc(N4CCNCC4)cc3)cnc2N)ccc1OC`, the half-inhibitory concentration (IC50) came to 1290 nM.

Molecule `COc1cc(NS(C)(=O)=O)cc(-c2cc(-c3ccc(N4CCNCC4)cc3)cnc2N)c1` returned an IC50 of 390 nM. This IC50 is about 3.3-fold lower than that of the molecule before. As for `COc1cc(NS(=O)(=O)C(C)C)cc(-c2cc(-c3ccc(N4CCNCC4)cc3)cnc2C)c1`, the IC50 amounted to 523 nM.

Molecule `CCCS(=O)(=O)Nc1cc(-c2cc(-c3ccc(N4CCNCC4)cc3)cnc2N)cc(Cl)c1OC` displayed an IC50 of 46 nM. In the case of `CCCS(=O)(=O)Nc1cc(-c2cc(-c3ccc(N4CCNCC4)cc3)cnc2C)cc(F)c1OC` it was 2560 nM. With `CCCS(=O)(=O)Nc1cc(OC)cc(-c2cc(-c3ccc(N4CCNCC4)cc3)cnc2N)c1`, the IC50 is 243 nM. Under `CCCS(=O)(=O)Nc1cc(-c2cncc(-c3ccc(N4CCNCC4)cc3)c2)cc(F)c1OC` stands 352 nM; under `CCCS(=O)(=O)Nc1cc(-c2cc(-c3ccc(N4CCNCC4)cc3)cnc2N)ccc1C`, 1060 nM.

As for `CC(C)Oc1cc(NS(=O)(=O)C(C)C)cc(-c2cc(-c3ccc(N4CCNCC4)cc3)cnc2N)c1`, the IC50 came out at 323 nM. As to `CCS(=O)(=O)Nc1cc(OC)cc(-c2cc(-c3ccc(N4CCNCC4)cc3)cnc2C)c1`, the IC50 is 5240 nM. Compared with the last molecule, the IC50 is about 16-fold higher.
